HUVEC prolif 384: inhibitors of HUVEC proliferation, primary screen, cell-based, 384-well | CellTiter-Glo luminescence, 72 h; active compounds read low | viability, % at 10 µM (by protocol) | 1.1% of 86,000 active | AID 648, 2007;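 active = viability at or below 30%; inactive = viability above 30%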;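 also: 100% = median luminescence of DMSO-only cell control wells on each plate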
H69AR growth 86K: proliferation blockers of H69AR lung cancer cells, primary screen, cell-based, human, 86K library. H69AR lung tumor viability, ATP luminescence, 72 h; active compounds read low. viability, % at 10 µM. 6% of 85,000 active. AID 598, 2007;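 active = viability at or below 40%; inactive = viability above 40%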;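 also: multidrug resistant small cell line overexpressing MRP-1 efflux transporter; 100% = mean luminescence of untreated control wells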
tolC growth inh: growth inhibitors of E. coli tolC mutant, primary screen, strain BW25113 ΔtolC::kan, 384-well; OD615; growth inhibition, % at 10 µM (by protocol); 2.2% of 65,000 active; AID 573, 2007;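 active = growth inhibition at or above a cutoff equal to the mean over every tested compound plus 3 SD, cut at about 60% in these data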;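 also: growth measured after 20 h incubation at 37 °C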
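Test system: E. coli BW25113 ΔtolC::kan bacteria; incubation: 37 °C, 20 h exposure; medium: LB broth supplemented with 50 µg/mL kanamycin; read-out basis: percent growth inhibition; signal: A615 absorbance measurement; compound: 10 µM final, single dose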
Jurkat tox 60K: cytotoxicity toward Jurkat T cells, primary screen, cytotoxicity control, cell-based, Jurkat E6.1, 60K MLSMR library. 1.2% of 56,000 active. Jurkat E6.1 viability, ATP luminescence, 48 h. AID 463, 2006. inhibition, % at 4 µM;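 active = inhibition above the mean inhibition of all tested compounds plus 3 SD, cut at about 28% in these data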
Lung fibro prol: antiproliferative effect on LL 47 fibroblasts – human, LL 47 cells, CellTiter-Glo luminescence, primary screen; LL 47 human lung fibroblast viability, ATP luminescence; active compounds read low; viability, % at 10 µM; 1.1% of 85,000 active; AID 719, 2007;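 active = viability at or below 50% in the single dose screen; inactive = viability above 50%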;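 also: compound exposure lasted 72 h before the ATP readout; 100% = median luminescence of untreated cell-only wells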
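Test system: LL 47 human lung fibroblasts / Quantity: 1,150 cells in each well / Medium: IMEM growth medium with 15% fetal bovine serum / Incubation: 72 h compound exposure at 37 °C after overnight plating / Detection: CellTiter-Glo luminescence measuring cellular ATP / Read-out: % viability versus median cells-only luminescence / Benchmarks: cell-only wells, no compound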
Ecoli WT expand: growth inhibitors of wild-type E. coli, primary screen, strain BW25113, expanded library, OD600; OD600 absorbance; growth inhibition, % at 100 µM; 0.15% of 98,000 active; AID 710, 2007;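 active = growth inhibition above about 50% at one test dose, limit read from the data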;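 also: growth measured after 20 h incubation at 37 °C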
The depositor's hits bear a star; . = no result given. An excerpt weighted towards active compounds, which were near 6.4% of everything screened.

SMILES	HUVEC prolif 384	H69AR growth 86K	tolC growth inh	Jurkat tox 60K	Lung fibro prol	Ecoli WT expand
O=c1/c(=C/c2ccco2)sc2n1CN(c1cccc(Br)c1)CN=2	39	32*	.	.	99	-13
CCN(C1CCCCC1)S(=O)(=O)c1ccc(S(=O)(=O)NCc2ccncc2)cc1	83	92	20	69*	95	8
Cc1ccc(S(=O)(=O)N2CCN(Cc3nc4ccccc4[nH]3)CC2)cc1C	101	35*	.	.	92	2
C(=C\c1ccccc1)/CSc1nnc(-c2cnccn2)n1Cc1ccco1	62	29*	27	6	87	-20
Cn1c(=O)c2c(nc(CN3CCN(c4ccccc4)CC3)n2Cc2ccccc2Cl)n(C)c1=O	75	24*	-7	-4	84	-14
CC(=O)Nc1cccc(NC(=O)c2oc3ccccc3c2C)c1	82	97	67*	1	97	11
COc1ccc(-c2oc3ncnc(NCCN4CCOCC4)c3c2-c2ccc(OC)cc2)cc1	71	18*	49	-4	77	0
CCOC(=O)N1CCC(N2CC34C=CC(O3)C(C(=O)O)C4C2=O)CC1 (configuration not stated)	101	96	-4	-2	105	0
CCOc1ccc(C2=C(C=Nc3c(C)n(C)n(-c4ccccc4)c3=O)C(c3ccc(F)cc3)c3ccccc3O2)cc1 (configuration not stated)	.	.	.	.	.	-11
CC1=CC(C)(C)N(S(=O)(=O)c2ccc(F)cc2)c2ccccc21	62	19*	.	.	51	0
Cc1ccc(C2CC(C(F)F)n3ncc(C(=O)Nc4cnn(Cc5ccccc5C)c4)c3N2)cc1 (configuration not stated)	16*	14*	36	-2	63	-15
Cc1ccc(S(=O)(=O)c2cc3c(=O)n4ccccc4nc3n(CC3CCCO3)c2=N)cc1C (configuration not stated)	95	72	29	-1	77	.
CCc1ccc(C(C)NC(=O)Cn2cnc3c(=O)n(C)c(=O)n(C)c32)cc1 (configuration not stated)	89	91	.	.	94	.
CSc1nsc(SCC(=O)Nc2cccc(C(C)=O)c2)n1	92	91	-14	-6	100	0
CN1C(=O)CC(N2CCN(c3ccccc3)CC2)C1=O (configuration not stated)	97	89	.	.	97	.
CCCc1ccc(Oc2cn[nH]c2-c2ccc(O)c(C)c2O)cc1	56	82	100*	7	96	12
O=C(O)C1CCCN(S(=O)(=O)c2ccc(Br)cc2)C1 (configuration not stated)	96	106	.	.	99	-7
CCc1ccc(-c2nc(CN3CCCC(C(=O)O)C3)c(C)o2)cc1 (configuration not stated)	108	107	-5	1	98	9
CCn1ncc(C2=NOC(C(=O)Nc3c(C)n(C)n(-c4ccccc4)c3=O)C2)c1C (configuration not stated)	49	98	-13	-16	101	5
O=C(Nc1ccc2c(c1)CCC2)C1CCN(c2c3c(nc4ncnn24)CCC3)CC1	77	32*	12	44*	78	4
COc1cc(NS(=O)(=O)c2ccc3c(c2)n(C)c(=O)n3C)cc(OC)c1	93	85	.	.	90	4
N#Cc1cc2c(nc1SCC(=O)Nc1sc3c(c1C#N)CCC3)CCC2	57	34*	.	.	86	-3
Cc1ccccc1-c1nc(CN2CCC(C(=O)NC3CCN(Cc4ccccc4)CC3)CC2)c(C)o1	9.9*	22*	2	-6	57	.
CC(C)NC(=O)c1c2c(nc3ccccc13)CCCC2	88	33*	.	.	100	.
CCOC(=O)N1CCN(C(=O)c2ccc(NC(=O)c3ccc(C)cc3)cc2)CC1	92	85	-20	-2	102	-4
SMILES	HUVEC prolif 384	H69AR growth 86K	tolC growth inh	Jurkat tox 60K	Lung fibro prol	Ecoli WT expand
CC1=CC(C)(C)N2C(=O)C3(C(C#N)=C(N)Oc4cc(O)ccc43)c3cccc1c32 (configuration not stated)	69	41	100*	-4	108	13
COC(=O)c1ccc(CN2C(=O)c3ccccc3S2(=O)=O)cc1	104	100	10	-3	91	-3
CCOCCCNC(=O)C1CCN(S(=O)(=O)c2c(C)noc2/C=C\c2ccc(OC)cc2)CC1	80	37*	-9	2	94	.
O=C(Nc1nc2c(s1)CCCC2)C1COc2ccccc2O1 (configuration not stated)	94	87	31	8	96	5
Cc1ccc(C)c(N2CCN(C(=O)COc3cc(=O)n(C)c4ccccc34)CC2)c1	95	65	12	11	107	0
COc1cc2cc(C(c3nnnn3C3CCCC3)N3CCc4ccccc43)c(=O)[nH]c2cc1OC (configuration not stated)	68	31*	-19	1	36*	-1
Cc1cc(C)c2c(CN3CCN(Cc4ccc5c(c4)OCO5)CC3)cc(=O)oc2c1C	39	33*	21	1	90	1
CCOC(=O)c1ccccc1NC(=O)c1c(O)c2ccccc2n(CC)c1=O	111	40*	-8	-5	102	-19
O=C(c1ccc(C#CC2(O)CCCCC2)cc1)N1CCN(Cc2ccccc2)CC1	99	95	.	.	99	1
CCOc1ccc(C2=C/C(=C/c3cccnc3)C(=O)O2)cc1	.	.	.	.	.	9
COc1ccc(OC)c2sc(N3CCCCC3)nc12	94	80	2	-2	46*	-6
COc1ccccc1/C=C/C(=O)NCC(=O)N/N=C/c1cc(Br)ccc1OC	72	19*	.	.	80	0
Nc1nc2ccc(S(=O)(=O)N3CCCCC3)cc2s1	82	0.7*	.	.	47*	-4
O=C(CSc1nc2ccccc2c(=O)[nH]1)Nc1ccc(S(=O)(=O)N2CCCC2)cc1	78	87	34	2	99	3
Oc1ccc(-c2[nH]ncc2-c2cccc3cccnc23)c(O)c1	101	91	-4	23	89	13
CS(=O)(=O)N1CCC(C(=O)Nc2ccc(Oc3ccccc3)cc2)CC1	84	32*	5	3	94	3
CCc1ccc(-c2cn(-c3nc(C)cc(C)n3)c(=N)o2)cc1	59	1.2*	10	3	84	-1
O=C(CCN1CCc2ccccc2C1)c1ccc2c(c1)OCCO2	87	0.7*	-9	-5	80	7

Bioassay records: PubChem BioAssay, several laboratories
